Data: ChEMBL document CHEMBL1147676, “Synthesis and antitumor characterization of pyrazolic analogues of the marine pyrroloquinoline alkaloids: wakayin and tsitsikammamines” (J Med Chem, 2006)

Experiments:
[1] = target: T1, DNA topoisomerase 1 (Homo sapiens) (UniProt P11387); test: Inhibition of topoisomerase 1 DNA cleavage activity
T1 sequence (whole entry): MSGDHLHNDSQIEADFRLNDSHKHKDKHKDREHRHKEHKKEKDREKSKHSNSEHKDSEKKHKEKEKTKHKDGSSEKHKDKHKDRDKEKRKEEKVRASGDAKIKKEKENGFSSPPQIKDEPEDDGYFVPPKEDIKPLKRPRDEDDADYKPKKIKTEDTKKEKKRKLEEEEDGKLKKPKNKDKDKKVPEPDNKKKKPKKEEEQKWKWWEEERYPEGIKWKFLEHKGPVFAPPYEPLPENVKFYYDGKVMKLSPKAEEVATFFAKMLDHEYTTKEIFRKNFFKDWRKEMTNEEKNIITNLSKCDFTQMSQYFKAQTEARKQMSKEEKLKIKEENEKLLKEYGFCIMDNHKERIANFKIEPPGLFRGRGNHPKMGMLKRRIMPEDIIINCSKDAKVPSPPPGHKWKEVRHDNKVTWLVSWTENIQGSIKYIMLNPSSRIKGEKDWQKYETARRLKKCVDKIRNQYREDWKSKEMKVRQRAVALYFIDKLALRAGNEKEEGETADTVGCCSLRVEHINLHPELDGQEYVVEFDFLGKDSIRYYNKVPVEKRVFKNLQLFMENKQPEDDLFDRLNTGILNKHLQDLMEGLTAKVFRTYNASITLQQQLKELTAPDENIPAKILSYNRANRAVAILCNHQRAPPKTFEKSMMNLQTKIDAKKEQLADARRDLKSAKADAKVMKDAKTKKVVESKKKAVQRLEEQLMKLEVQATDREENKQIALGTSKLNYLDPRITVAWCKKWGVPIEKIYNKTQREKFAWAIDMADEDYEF
Procedure, shortened: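 Human topoisomerase I (2 units) incubated with 0.25 μg DNA I for 30 min at 37 °C with or without compound. Stopped with 1% SDS, proteinase K (50 μg/mL, 15 min, 37 °C), extracted twice with CIA, and run on 1% agarose (3.5 h, 75 V). Gel stained afterwards with ethidium bromide. Active concentration is the lowest giving complete inhibition, i.e. no relaxed or linear DNA.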

[2] = target: DNA topoisomerase II (Homo sapiens) (UniProt P11388+Q02880); test: Inhibition of topoisomerase 2 DNA cleavage activity; assay type: protein assay
Procedure, shortened: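 Human topoisomerase II (4 units) incubated with 0.25 μg pRYG DNA and 0.5 mM ATP (final) for 30 min at 37 °C. Stopped with 1% SDS, proteinase K (50 μg/mL, 15 min), CIA extraction, and 1% agarose gel at 75 V for 3.5 h, then post-stained with 0.5 μg/mL ethidium bromide. Reported value is the lowest concentration abolishing relaxed or linear DNA.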

HCT-15 [3] = test: Antiproliferative activity against human HCT15 cell line at 10 uM; assay type: functional
Procedure, shortened: (§1)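 Growth inhibition at the top 10 μM concentration of a 72 h XTT/PMS proliferation assay (4 h stain, 492 nm, four wells), expressed against 0.1% DMSO control. Cells were in phenol-red-free RPMI with 10% FCS, seeded at 2000 cells/well (HCT15, PC3, CT26, Renca) or 1000 cells/well (HT29), and dosed 24 h after seeding.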

HT-29 [4] = test: Antiproliferative activity against human HT29 cell line at 10 uM; assay type: functional; procedure, shortened: as §1
PC-3 [5] = test: Antiproliferative activity against human PC3 cell line at 10 uM; assay type: functional; procedure, shortened: as §1
CT26 [6] = test: Antiproliferative activity against mouse CT26 cell line at 10 uM; assay type: functional; procedure, shortened: as §1
Renca [7] = test: Antiproliferative activity against mouse Renca cell line at 10 uM; assay type: functional; procedure, shortened: as §1
HCT-15 [8] = test: Antiproliferative activity against human HCT15 cell line; assay type: functional, cell-based
Procedure, shortened: (§2)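 Cells grown in RPMI with 10% heat-inactivated FCS, no antibiotics, 37 °C, 5% CO2, and checked mycoplasma-free. Seeded at 2000 cells/well (HCT15, PC3, CT26, Renca) or 1000 cells/well (HT29). After 24 h, exposed for 72 h to nine concentrations from 1 nM to 10 μM in phenol-red-free medium, 0.1% DMSO final. Read by XTT/PMS reduction (4 h, 492 nm), four wells per concentration. IC50 from a four-parameter logistic fit of growth as % of DMSO control.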

HT-29 [9] = test: Antiproliferative activity against human HT29 cell line; assay type: functional, cell-based; procedure, shortened: as §2
PC-3 [10] = test: Antiproliferative activity against human PC3 cell line; assay type: functional, cell-based; procedure, shortened: as §2
CT26 [11] = test: Antiproliferative activity against mouse CT26 cell line; assay type: functional, cell-based; procedure, shortened: as §2
Renca [12] = test: Antiproliferative activity against mouse Renca cell line; assay type: functional, cell-based; procedure, shortened: as §2

| Compound | Inhibition [1] | Inhibition [2] | IC50 (HCT-15 [8]) | IC50 (HT-29 [9]) | IC50 (PC-3 [10]) | IC50 (CT26 [11]) | inhibition at 10 µM (HCT-15 [3]) | inhibition at 10 µM (HT-29 [4]) | inhibition at 10 µM (PC-3 [5]) | inhibition at 10 µM (CT26 [6]) | inhibition at 10 µM (Renca [7]) | IC50 (Renca [12]) |
| --- | --- | --- | --- | --- | --- | --- | --- | --- | --- | --- | --- | --- |
| O=C1c2[nH]cc3c2C(=NCC3)c2c(-c3ccccc3)n[nH]c21 | 100 µM | > 100 µM | – | – | – | – | 0% | 0% | 0% | 0% | 0% | – |
| O=C1c2[nH]cc3c2C(=NCC3)c2[nH]nc(-c3ccccc3)c21 | > 100 µM | > 100 µM | 2.7 µM | – | – | – | – | 47% | 0% | 0% | 0% | – |
| O=C1c2c[nH]nc2C2=NCCc3c[nH]c1c32 | > 100 µM | 100 µM | – | – | – | – | 25% | 45% | 0% | 0% | 0% | – |
| Cc1ccc(S(=O)(=O)n2cc3c4c2C(=O)c2[nH]nc(-c5ccccc5)c2C4=NCC3)cc1 | 300 µM | – | – | – | – | – | 0% | 0% | 0% | 0% | 0% | – |
| Cn1ncc2c1C(=O)c1[nH]cc3c1C2=NCC3 | > 100 µM | > 100 µM | – | – | – | – | 0% | 4% | 0% | 7% | 6% | – |
| Cc1ccc(S(=O)(=O)n2cc3c4c2C(=O)c2cnn(C)c2C4=NCC3)cc1 | > 100 µM | > 100 µM | 5 µM | 1.9 µM | 5.8 µM | 4.9 µM | – | – | – | – | – | 4.6 µM |
| Cn1ncc2c1C1=NCCc3c[nH]c(c31)C2=O | > 100 µM | 100 µM | – | 3.6 µM | – | 7 µM | 0% | – | 0% | – | – | 6.3 µM |
| CC[C@@]1(O)C(=O)OCc2c1cc1n(c2=O)Cc2cc3ccccc3nc2-1 [CAMPTOTHECIN] | – | – | 0.018 µM | 0.03 µM | 0.052 µM | 0.034 µM | – | – | – | – | – | 0.304 µM |
| Cc1ccc(S(=O)(=O)n2cc3c4c2C(=O)c2cn[nH]c2C4=NCC3)cc1 | 300 µM | > 300 µM | – | – | – | – | 0% | 0% | 0% | 0% | 0% | – |
| Cc1ccc(S(=O)(=O)n2cc3c4c2C(=O)c2c(-c5ccc(O)cc5)n[nH]c2C4=NCC3)cc1 | 10 µM | 100 µM | – | – | – | – | 0% | 41% | 0% | 0% | 0% | – |
| Cc1ccc(S(=O)(=O)n2cc3c4c2C(=O)c2[nH]nc(-c5ccc(O)cc5)c2C4=NCC3)cc1 | 30 µM | > 100 µM | – | – | – | – | 0% | 23% | 0% | 0% | 0% | – |
| O=C1c2[nH]ncc2C2=NCCc3c[nH]c1c32 | > 100 µM | 100 µM | – | – | – | – | 0% | 0% | 0% | 0% | 0% | – |
| Cc1ccc(S(=O)(=O)n2cc3c4c2C(=O)c2c(-c5ccccc5)n[nH]c2C4=NCC3)cc1 | 100 µM | > 100 µM | – | – | – | – | 0% | 0% | 0% | 0% | 0% | – |

Further lines, with some results ahead:

| Inhibition [1] | Inhibition [2] | IC50 (HCT-15 [8]) | IC50 (HT-29 [9]) | IC50 (PC-3 [10]) | IC50 (CT26 [11]) | Compound | inhibition at 10 µM (HCT-15 [3]) | inhibition at 10 µM (HT-29 [4]) | inhibition at 10 µM (PC-3 [5]) | inhibition at 10 µM (CT26 [6]) | inhibition at 10 µM (Renca [7]) | IC50 (Renca [12]) |
| --- | --- | --- | --- | --- | --- | --- | --- | --- | --- | --- | --- | --- |
| 100 µM | > 100 µM | – | – | – | – | Cc1ccc(S(=O)(=O)n2cc3c4c2C(=O)c2n[nH]cc2C4=NCC3)cc1 | 0% | 0% | 0% | 0% | 0% | – |
| – | 100 µM | 4.5 µM | 6.6 µM | 7.8 µM | 0.2 µM | COc1cc([C@@H]2c3cc4c(cc3[C@@H](O[C@@H]3O[C@@H]5CO[C@@H](C)O[C@H]5[C@H](O)[C@H]3O)[C@H]3COC(=O)[C@H]23)OCO4)cc(OC)c1O [ETOPOSIDE] | – | – | – | – | – | 2.9 µM |
| 300 µM | – | 6.5 µM | 3.1 µM | 4.9 µM | 5.3 µM | Cc1ccc(S(=O)(=O)n2cc3c4c2C(=O)c2c(cnn2C)C4=NCC3)cc1 | – | – | – | – | – | 0.14 µM |
| 300 µM | > 300 µM | – | – | – | – | O=C1c2[nH]cc3c2C(=NCC3)c2n[nH]c(-c3ccc(O)cc3)c21 | 0% | 0% | 0% | 0% | 0% | – |
| > 100 µM | 100 µM | – | – | – | – | O=C1c2n[nH]c(-c3ccc(O)cc3)c2C2=NCCc3c[nH]c1c32 | 0% | 0% | 0% | 0% | 0% | – |
| > 100 µM | – | 1.6 µM | 2.9 µM | 5.2 µM | 2.9 µM | Cc1ccc(S(=O)(=O)n2cc3c4c2C(=O)c2c(n[nH]c2C2(O)C(=O)N(C)c5ccccc52)C4=NCC3)cc1 (configuration not stated) | – | – | – | – | – | 1.9 µM |
